From ChEMBL document CHEMBL1828575, “Design, synthesis and antiproliferative activities of biarylolefins based on polyhydroxylated and carbohydrate scaffolds” (Eur J Med Chem, 2011)
Activity calls are given as the source filed them. The rule behind the calls is not given here.

Experiments:
Ovis aries = species: Ovis aries; experiment: Inhibition of sheep brain tubulin polymerization at 10 uM
Outline: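 Microtubule protein from sheep brain, purified by two assembly/disassembly cycles (37 °C/0 °C), in 100 mM MES pH 6.6, 1 mM EGTA, 0.5 mM MgCl₂. Compounds in DMSO were tested at a single concentration, with incubation at 37 °C for 10 min and then 0 °C for 5 min before measuring assembly rate, following a modified Guénard protocol.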

[1] = Inhibition of sheep brain tubulin polymerization; design: species or system Ovis aries

- tubulin polymerization inhibition call (active/not active) (Ovis aries): Active
- IC50 [1]: 7.9 µM
SMILES: COc1ccc(C(=O)c2cc(OC)c(OC)c(OC)c2)cc1O [PHENSTATIN]
